Source: PubChem BioAssay AID624466 (The Scripps Research Institute Molecular Screening Center, 2012)
Several values for one entry are separate records, joined by “and”; a condition that tells them apart may be missing. Identical values can stand only once. Hit rate of the full screen: of about 360,000 compounds, about 5,400 (1.5%) were called active.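 Rule for the calls: active = inhibition above a per-plate cutoff, the mean inhibition of test compounds on that plate plus 3 SD (cut at about 49% in these data); inactive = the rest.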 This excerpt belongs to a sample that is enriched for actives.

These compounds were tested against Trace amine-associated receptor 1 (Homo sapiens) (UniProt Q96RJ0) (assay: blockers of beta-PEA-driven TAAR1 calcium signal – Fluo-8 calcium fluorescence, CHO RD-HGA16 cells, primary screen (AID 624466;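 note: 0% = DMSO plus EC80 beta-PEA response and 100% = DMSO alone without agonist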)). Conditions: CHO RD-HGA16 TAAR1, Fluo-8 calcium fluorescence, antagonist; at 3 µM; hits give high values.
Chain of Trace amine-associated receptor 1 (Homo sapiens) (Q96RJ0 whole entry, looked up): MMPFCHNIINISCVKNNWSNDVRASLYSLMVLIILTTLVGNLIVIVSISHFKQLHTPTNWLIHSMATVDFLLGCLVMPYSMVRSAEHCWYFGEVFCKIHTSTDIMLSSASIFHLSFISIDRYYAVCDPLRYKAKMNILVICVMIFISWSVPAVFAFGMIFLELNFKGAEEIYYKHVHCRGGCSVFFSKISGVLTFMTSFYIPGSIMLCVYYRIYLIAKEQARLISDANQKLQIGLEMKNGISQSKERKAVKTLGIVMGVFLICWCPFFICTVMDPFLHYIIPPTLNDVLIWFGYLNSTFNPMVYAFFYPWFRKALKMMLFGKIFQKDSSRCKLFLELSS
How it was run: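 Material: RD-HGA16 CHO cells with stable hTAAR1 and Gα16; Dosing: single nominal final test compound concentration of 3 µM; Schedule: seeding 17-24 h prior, 75-min 37 °C, 30-min RT dye loading; Detection: kinetic Fluo-8 calcium fluorescence measurement; Measure: % inhibition from peak post-agonist over basal fluorescence ratio; Benchmarks: vehicle and agonist controls.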
In the case of Cc1[nH]nc2c1C(c1ccc(Br)cc1)NC2=O (configuration not stated), the inhibition is reported as -19.4% (inactive). Cc1ccnc(NC(=O)C2CCN(S(=O)(=O)c3c(C)c(C)cc(C)c3C)CC2)c1 was tested, and the inhibition was 50% (active). With CN(Cc1ccccc1)C(=O)COC(=O)c1ccccc1Nc1ccccc1 the inhibition was 22.9% (inactive). With Nc1ncnc2c1ncn2[C@@H]1O[C@H](C(=O)N[C@@H](CCc2ccccc2)C(=O)N2CCCN(Cc3cccs3)CC2)[C@@H](O)[C@H]1O the inhibition was 3.27% (inactive). With CC(=O)Nc1ccc(NC(=O)C2CCCN(S(=O)(=O)c3ccc(Cl)cc3)C2)cc1 (configuration not stated) the inhibition was 9.58% (inactive). In the case of COc1ccc2[nH]c(=O)c(CN(Cc3cccnc3)S(=O)(=O)c3ccccc3F)cc2c1, the inhibition is reported as 69.4% (active). CC(C)N(C)C(=O)CCc1nnc(CCc2c[nH]c3ccccc23)o1 was tested, and the inhibition was -0.9% (inactive). For CCCCNC(=O)C[C@@H]1C[C@@]2(C(=O)OCC)CCC=C2N(Cc2cccc3ccccc23)C1=O, the inhibition was -3.28% (inactive). For O=C(Oc1ccc(-c2nnco2)cc1)c1ccc(F)c(S(=O)(=O)N2CCOCC2)c1, the inhibition was 84.1% (active). For CCCCn1nnnc1C(c1ccccc1)N1CCN(c2ccccc2OC)CC1 (configuration not stated), the inhibition was 12.1% (inactive). Cc1ccsc1C(=O)NNC(=O)COc1ccc(Br)cc1 was tested, and the inhibition was -10.4% (inactive). COc1cc(OC)cc(-c2c(C#Cc3ccsc3)c3cc(-c4ccc(OC)cc4F)ccc3n2C)c1 was tested, and the inhibition was 10.3% (inactive). In the case of Cc1nn(-c2ccccc2)c(C)c1NC(=O)COC(=O)c1cc(Cl)ccc1O, the inhibition is reported as 68.3% (active). COc1ccc(NC(=O)CN(C)C(=O)c2ccc(COc3ccccc3)o2)cc1 was tested, and the inhibition was -57.5% (inactive). Cc1nc2ccccc2n1C(=O)N1CCOCC1 was tested, and the inhibition was 12.8% (inactive). For Cc1ccccc1NC(=O)Cc1nc(COC(=O)CNC(=O)c2ccc(Cl)cc2Cl)cs1, the inhibition was -26.5% (inactive). For N#Cc1cccc(NC(=O)COC(=O)c2ccccc2C(=O)c2ccc(Cl)c([N+](=O)[O-])c2)c1, the inhibition was 71.8% (active). For CC(=O)C1=C(C)N(Cc2ccccc2)C(=S)NC1c1cccc(Br)c1 (configuration not stated), the inhibition was 25.4% (inactive). In the case of CCC(c1nc2ccccc2[nH]1)n1c(=O)c(-c2cccs2)nc2ccccc21 (configuration not stated), the inhibition is reported as -2.04% (inactive). With CN1C(=O)CN2CCc3ccccc3C2c2cc(Cl)ccc21 (configuration not stated) the inhibition was -4.12% (inactive). In the case of COc1cc(C(C(=O)NC2CCCC2)N(Cc2ccccc2)C(=O)c2snc(C(N)=O)c2N)ccc1O (configuration not stated), the inhibition is reported as 23.1% (inactive). With O=C(CSc1nc2cccc(F)c2c(=O)n1-c1ccccc1)Nc1ccc2c(c1)CCC2 the inhibition was -17.1% (inactive). With C[C@@H](CN1C2=NC[C@@H](Cc3ccccc3)N2C[C@H]1Cc1ccc(O)cc1)NC(=O)CCC1CCCCC1 the inhibition was -6.17% (inactive). In the case of CC(C)N1C(=O)c2ccccc2NC(=O)C1C(=O)NCc1cccs1 (configuration not stated), the inhibition is reported as -8.37% (inactive). For COC(=O)[C@@]12C[C@@H](CC(=O)N3CCC(c4ccccc4)CC3)C(=O)N(Cc3ccccc3)C1=CCC(C)(C)C2, the inhibition was -13.1% (inactive). In the case of CCOC(=O)C1=CN(Cc2ccc(Br)cc2)S(=O)(=O)N(C)C1C (configuration not stated), the inhibition is reported as 17.8% (inactive). With NS(=O)(=O)c1ccc(CNC(=S)NC(=O)c2ccco2)cc1 the inhibition was 6.18% (inactive). For Cn1c(=O)n(C)c(=O)n(CC(=O)N2CCCCC2)c1=O, the inhibition was -10.7% (inactive). CCN(CC(=O)Nc1ccc2c(c1)OCO2)S(=O)(=O)c1ccccc1 was tested, and the inhibition was 7.44% (inactive). For CCOc1ncccc1C(=O)OCC(=O)Nc1cccc(S(=O)(=O)N2CCCCCC2)c1, the inhibition was 63.8% (active). O=C(Nc1ccc(N2CCN(C(=O)C3CC3)CC2)cc1)c1cccs1 was tested, and the inhibition was 16.4% (inactive). For COc1ccc(OCC(O)CNC(=O)Nc2ccc(Cl)cc2)cc1 (configuration not stated), the inhibition was 12.9% (inactive). For CC(=O)C1=CCC(c2ccccc2)N(S(=O)(=O)c2ccc(C)cc2)C1 (configuration not stated), the inhibition was -17.1% (inactive). For O=C(NCCCc1ccccc1)C1CCC(=O)N(CCc2ccc(Cl)cc2)C1 (configuration not stated), the inhibition was 2.14% (inactive). Fc1ccc(Cn2nnnc2C(c2cccs2)N2CCCCCC2)cc1 (configuration not stated) was tested, and the inhibition was 50% (active). Cc1cc(Br)cn2c(Cc3ccccc3C(F)(F)F)c(-c3ccc(C#N)cc3)nc12 was tested, and the inhibition was 3.16% (inactive). With CCO/C([O-])=N/c1c[n+](N2CCOCC2)no1 the inhibition was -14.5% (inactive) and -7.68% (inactive).
